This is an account of results in ChEMBL document CHEMBL5247671, “Design and Synthesis of Pyrazole-Based Macrocyclic Kinase Inhibitors Targeting BMPR2” (ACS Med Chem Lett, 2023).

The target of experiment [1] is Vascular endothelial growth factor receptor 1 (Homo sapiens) (UniProt P17948). Briefly: Inhibition of recombinant FLT1 (unknown origin) at 10 uM by DSF assay relative to staurosporine. An outline of the steps:
(§1)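 Differential scanning fluorimetry on an in-house panel of 90 recombinant kinases. Stabilization is read as the shift in melting temperature (ΔTm) relative to ligand-free protein. Staurosporine served as the positive control, and binding was also compared against its ΔTm.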
In general terms: DSF heats the sample and reads unfolding from a dye or from intrinsic fluorescence.

The target of experiment [2] is T1, Bone morphogenetic protein receptor type-2 (Homo sapiens) (UniProt Q13873).
T1 sequence (whole entry): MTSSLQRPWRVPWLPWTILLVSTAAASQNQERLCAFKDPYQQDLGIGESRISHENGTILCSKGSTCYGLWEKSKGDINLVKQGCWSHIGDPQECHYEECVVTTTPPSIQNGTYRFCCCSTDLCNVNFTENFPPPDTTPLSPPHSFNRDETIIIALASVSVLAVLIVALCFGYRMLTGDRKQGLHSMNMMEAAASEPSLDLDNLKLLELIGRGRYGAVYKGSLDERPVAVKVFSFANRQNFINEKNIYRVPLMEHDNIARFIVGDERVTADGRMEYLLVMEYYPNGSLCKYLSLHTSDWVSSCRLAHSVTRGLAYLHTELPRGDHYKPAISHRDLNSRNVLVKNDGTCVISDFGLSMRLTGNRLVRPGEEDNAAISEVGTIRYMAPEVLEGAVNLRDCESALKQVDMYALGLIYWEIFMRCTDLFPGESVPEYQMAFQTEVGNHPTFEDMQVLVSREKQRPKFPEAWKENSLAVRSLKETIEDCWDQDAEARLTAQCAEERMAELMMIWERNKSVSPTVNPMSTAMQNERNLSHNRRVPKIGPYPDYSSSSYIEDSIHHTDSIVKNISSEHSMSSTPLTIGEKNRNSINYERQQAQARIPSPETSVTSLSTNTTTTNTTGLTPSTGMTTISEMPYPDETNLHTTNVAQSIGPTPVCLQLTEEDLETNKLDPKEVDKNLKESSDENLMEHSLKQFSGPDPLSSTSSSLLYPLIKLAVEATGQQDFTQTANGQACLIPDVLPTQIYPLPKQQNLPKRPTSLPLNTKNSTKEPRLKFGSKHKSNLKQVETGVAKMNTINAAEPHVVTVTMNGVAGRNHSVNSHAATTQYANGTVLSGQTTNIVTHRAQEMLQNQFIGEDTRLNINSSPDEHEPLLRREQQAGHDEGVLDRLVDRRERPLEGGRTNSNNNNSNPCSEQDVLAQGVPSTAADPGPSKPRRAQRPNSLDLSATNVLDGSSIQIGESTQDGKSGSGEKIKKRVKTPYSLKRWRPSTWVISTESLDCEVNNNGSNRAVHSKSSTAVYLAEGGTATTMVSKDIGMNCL
Briefly: Binding affinity to recombinant BMPR2 (unknown origin) assessed as change in melting temperature at 10 uM by DSF assay. An outline of the steps: as §1

For experiment [3], the target named is T1, Bone morphogenetic protein receptor type-2 (Homo sapiens). Briefly: Binding affinity to BMPR2 (unknown origin) assessed as change in enthalpy by ITC assay. An outline of the steps:
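Binding measured by isothermal titration calorimetry against the recombinant BMPR2 kinase domain. Thermodynamic binding parameters, including the dissociation constant, were derived from the titration data.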

Experiment [4] relates to T2, Receptor-type tyrosine-protein kinase FLT3 (Homo sapiens), P36888 [D835V].
T2 sequence (whole entry): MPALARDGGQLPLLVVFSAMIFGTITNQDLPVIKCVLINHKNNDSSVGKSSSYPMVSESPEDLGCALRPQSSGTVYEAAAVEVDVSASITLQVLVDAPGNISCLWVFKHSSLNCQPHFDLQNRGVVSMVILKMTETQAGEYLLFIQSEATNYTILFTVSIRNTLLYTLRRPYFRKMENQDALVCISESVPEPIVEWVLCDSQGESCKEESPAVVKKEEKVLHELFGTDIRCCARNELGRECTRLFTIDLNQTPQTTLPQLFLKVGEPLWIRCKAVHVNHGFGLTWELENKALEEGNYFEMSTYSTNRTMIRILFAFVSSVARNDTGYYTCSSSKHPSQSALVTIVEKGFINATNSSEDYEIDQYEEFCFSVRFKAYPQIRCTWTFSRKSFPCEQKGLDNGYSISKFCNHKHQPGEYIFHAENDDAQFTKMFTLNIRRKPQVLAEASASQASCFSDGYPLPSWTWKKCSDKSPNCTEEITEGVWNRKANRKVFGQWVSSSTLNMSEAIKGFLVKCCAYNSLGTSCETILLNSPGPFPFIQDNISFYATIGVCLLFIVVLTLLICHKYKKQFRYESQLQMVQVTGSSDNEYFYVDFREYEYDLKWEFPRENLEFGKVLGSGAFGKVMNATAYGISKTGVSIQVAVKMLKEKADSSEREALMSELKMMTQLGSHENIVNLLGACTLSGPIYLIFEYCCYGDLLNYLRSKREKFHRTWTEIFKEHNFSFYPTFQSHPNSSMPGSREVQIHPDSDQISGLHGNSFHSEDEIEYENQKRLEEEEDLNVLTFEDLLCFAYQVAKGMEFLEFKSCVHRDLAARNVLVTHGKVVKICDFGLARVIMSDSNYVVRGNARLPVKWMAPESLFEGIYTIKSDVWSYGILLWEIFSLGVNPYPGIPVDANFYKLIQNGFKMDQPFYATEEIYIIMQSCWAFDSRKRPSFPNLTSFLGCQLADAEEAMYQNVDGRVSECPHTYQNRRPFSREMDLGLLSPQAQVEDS
Kind of experiment: Inhibition of FLT3 D835V mutant (unknown origin) at 1 uM by Kinomescan assay relative to staurosporine.

The target in experiment [5] is Serine/threonine-protein kinase RIO2 (Homo sapiens) (UniProt Q9BVS4). Kind of experiment: Inhibition of RIOK2 (unknown origin) assessed as residual activity at 1 uM by Kinomescan assay relative to staurosporine.
Serine/threonine-protein kinase RIO2 (Homo sapiens), sequence (Q9BVS4 whole entry, looked up): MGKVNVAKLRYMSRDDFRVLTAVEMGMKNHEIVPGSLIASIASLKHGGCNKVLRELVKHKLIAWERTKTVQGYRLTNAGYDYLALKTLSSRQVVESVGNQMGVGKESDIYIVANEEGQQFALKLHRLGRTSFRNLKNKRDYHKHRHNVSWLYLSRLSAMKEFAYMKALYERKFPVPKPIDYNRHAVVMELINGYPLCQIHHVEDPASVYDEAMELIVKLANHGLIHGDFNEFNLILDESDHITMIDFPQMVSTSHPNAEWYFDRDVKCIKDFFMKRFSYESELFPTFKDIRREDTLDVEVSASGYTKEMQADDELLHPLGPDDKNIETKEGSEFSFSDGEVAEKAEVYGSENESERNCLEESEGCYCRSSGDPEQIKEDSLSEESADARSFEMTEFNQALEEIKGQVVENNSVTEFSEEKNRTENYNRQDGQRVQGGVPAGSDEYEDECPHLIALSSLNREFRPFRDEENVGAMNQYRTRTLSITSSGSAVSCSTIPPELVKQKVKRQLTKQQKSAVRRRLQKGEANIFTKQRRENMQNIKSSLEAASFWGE
The target in experiment [6] is T3, Serine/threonine-protein kinase 4 (Homo sapiens) (UniProt Q13043).
T3 sequence (whole entry): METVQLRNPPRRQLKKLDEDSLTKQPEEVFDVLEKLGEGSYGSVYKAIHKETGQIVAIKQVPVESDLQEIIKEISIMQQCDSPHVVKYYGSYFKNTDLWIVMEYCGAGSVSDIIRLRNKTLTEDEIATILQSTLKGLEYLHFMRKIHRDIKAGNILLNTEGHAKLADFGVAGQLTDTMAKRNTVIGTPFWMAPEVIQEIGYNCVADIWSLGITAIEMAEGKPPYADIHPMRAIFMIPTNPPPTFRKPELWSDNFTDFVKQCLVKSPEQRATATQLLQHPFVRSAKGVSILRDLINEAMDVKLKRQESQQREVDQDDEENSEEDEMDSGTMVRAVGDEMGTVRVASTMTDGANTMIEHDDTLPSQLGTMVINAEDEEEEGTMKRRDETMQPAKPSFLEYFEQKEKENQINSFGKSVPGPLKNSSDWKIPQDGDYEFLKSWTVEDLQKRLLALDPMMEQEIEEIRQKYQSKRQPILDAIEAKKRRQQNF
Briefly: Binding affinity to recombinant STK4 (unknown origin) assessed as change in melting temperature at 10 uM by DSF assay. The gist of the method: as §1

Experiment [7] concerns the target BMP-2-inducible protein kinase (Homo sapiens) (UniProt Q9NSY1). Briefly: Inhibition of recombinant BMP2K (unknown origin) at 10 uM by DSF assay relative to staurosporine. An outline of the steps:
as §1

The structures appear in SMILES notation.

Vascular endothelial growth factor receptor 1 (Homo sapiens), sequence (P17948 whole entry): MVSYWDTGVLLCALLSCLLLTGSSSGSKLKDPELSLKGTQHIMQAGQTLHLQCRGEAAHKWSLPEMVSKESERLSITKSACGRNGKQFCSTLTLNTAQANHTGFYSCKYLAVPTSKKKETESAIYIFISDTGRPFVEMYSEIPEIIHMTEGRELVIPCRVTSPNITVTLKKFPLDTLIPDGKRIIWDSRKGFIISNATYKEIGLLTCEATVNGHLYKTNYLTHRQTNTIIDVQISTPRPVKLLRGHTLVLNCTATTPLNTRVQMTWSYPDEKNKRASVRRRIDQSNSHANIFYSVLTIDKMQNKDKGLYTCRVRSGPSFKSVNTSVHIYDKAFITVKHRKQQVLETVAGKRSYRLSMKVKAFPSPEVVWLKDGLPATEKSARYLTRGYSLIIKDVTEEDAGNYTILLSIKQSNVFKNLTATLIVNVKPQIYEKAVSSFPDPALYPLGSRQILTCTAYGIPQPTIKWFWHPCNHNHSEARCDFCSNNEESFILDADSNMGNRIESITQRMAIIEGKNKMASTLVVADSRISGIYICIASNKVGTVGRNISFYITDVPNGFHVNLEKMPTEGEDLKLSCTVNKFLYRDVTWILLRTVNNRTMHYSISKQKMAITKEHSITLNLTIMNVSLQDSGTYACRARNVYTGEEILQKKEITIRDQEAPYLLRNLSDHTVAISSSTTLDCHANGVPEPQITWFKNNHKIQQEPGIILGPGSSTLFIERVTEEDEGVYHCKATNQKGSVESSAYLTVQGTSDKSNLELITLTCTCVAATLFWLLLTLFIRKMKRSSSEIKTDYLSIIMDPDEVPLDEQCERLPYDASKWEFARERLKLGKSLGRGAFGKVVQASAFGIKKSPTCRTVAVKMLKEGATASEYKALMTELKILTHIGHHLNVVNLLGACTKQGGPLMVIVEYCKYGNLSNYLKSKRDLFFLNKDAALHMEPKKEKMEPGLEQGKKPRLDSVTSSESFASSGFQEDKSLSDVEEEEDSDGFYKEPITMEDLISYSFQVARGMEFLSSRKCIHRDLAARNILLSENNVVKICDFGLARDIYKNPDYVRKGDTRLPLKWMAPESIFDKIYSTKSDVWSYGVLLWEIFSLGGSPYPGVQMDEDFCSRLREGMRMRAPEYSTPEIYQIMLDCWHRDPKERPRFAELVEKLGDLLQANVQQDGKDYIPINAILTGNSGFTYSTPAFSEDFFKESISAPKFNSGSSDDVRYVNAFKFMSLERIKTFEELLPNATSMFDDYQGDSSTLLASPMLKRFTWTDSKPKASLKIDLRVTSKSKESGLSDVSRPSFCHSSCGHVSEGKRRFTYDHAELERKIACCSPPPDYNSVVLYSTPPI
BMP-2-inducible protein kinase (Homo sapiens), sequence (Q9NSY1 whole entry, looked up): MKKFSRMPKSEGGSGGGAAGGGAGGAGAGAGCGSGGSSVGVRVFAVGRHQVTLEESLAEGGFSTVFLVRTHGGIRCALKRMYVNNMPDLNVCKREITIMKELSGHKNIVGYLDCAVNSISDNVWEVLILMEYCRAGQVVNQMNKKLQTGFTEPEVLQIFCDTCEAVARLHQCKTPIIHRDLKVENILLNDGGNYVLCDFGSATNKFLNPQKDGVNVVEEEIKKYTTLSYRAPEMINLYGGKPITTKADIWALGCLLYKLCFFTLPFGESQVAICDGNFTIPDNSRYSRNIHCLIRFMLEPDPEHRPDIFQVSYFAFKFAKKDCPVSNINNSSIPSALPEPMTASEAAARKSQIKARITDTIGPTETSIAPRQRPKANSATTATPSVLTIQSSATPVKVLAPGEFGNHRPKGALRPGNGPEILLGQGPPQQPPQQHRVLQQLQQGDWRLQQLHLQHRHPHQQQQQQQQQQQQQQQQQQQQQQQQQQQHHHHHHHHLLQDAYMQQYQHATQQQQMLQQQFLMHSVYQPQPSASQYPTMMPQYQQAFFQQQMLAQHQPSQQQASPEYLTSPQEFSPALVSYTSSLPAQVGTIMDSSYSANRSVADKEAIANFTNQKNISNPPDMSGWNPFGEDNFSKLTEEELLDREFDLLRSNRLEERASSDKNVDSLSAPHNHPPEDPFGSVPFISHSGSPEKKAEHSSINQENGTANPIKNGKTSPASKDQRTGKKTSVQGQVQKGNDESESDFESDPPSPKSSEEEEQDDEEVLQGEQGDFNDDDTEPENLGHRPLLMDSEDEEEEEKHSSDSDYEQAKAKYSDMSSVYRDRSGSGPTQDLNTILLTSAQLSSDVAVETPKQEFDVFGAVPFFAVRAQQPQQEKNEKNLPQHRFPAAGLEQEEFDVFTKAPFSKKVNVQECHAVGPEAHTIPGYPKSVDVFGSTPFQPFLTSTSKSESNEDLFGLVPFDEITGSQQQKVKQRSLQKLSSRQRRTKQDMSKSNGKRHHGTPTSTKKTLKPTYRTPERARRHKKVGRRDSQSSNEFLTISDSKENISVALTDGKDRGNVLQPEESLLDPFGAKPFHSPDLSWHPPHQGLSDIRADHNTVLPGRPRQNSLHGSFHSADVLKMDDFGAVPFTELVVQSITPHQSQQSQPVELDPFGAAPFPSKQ

For orientation: inhibition means how much of the control response was suppressed. As a reminder, the ΔTm is the shift of the melting midpoint relative to a reference. For the compound `O=C1NCCc2ccc(cc2)Nc2nccc(n2)Nc2cc1[nH]n2`, the inhibition in experiment [1] was determined as 36%; in experiment [4], 4.5%; in experiment [7] it was 30%. The ΔTm was 5.8 °C in experiment [2] and 3.2 °C in experiment [6]. For the same compound, in experiment [3], the deltaH is -8.41 kcal/mol. In addition, the Activity in experiment [5] amounted to 27%.
